≈ marks a conversion by molar mass, not a printed value.
Legend:
[1] = system: Staphylococcus aureus; assay: Antimicrobial activity against Staphylococcus aureus ATCC 11632 assessed as diameter of inhibition zone at 20 uM after 24 hrs by Kirby -Baur disc diffusion method; type: functional; conditions: ATCC 11632, 24 h, read-out: DIZ
Outline: (§1)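 Kirby-Bauer disc diffusion was used. Acetone stocks (160 µM) were serially doubled down to 80, 40 and 20 µM. 4 µL of each went onto 5 mm sterile paper discs, which were dried 30 min at 50 °C. Inoculum was 1.5 × 10⁸ CFU/mL diluted to 3 × 10² CFU/mL, and 50 µL was spread on Mueller-Hinton agar. After 24 h at 37 °C the inhibition-zone diameter was measured. Ciprofloxacin served as positive control.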

[2] = system: Aspergillus flavus; assay: Antifungal activity against Aspergillus flavus MTCC 1021 after 48 hrs; type: functional; conditions: MTCC 1021, 48 h
[3] = system: Pseudomonas aeruginosa; assay: Antimicrobial activity against Pseudomonas aeruginosa ATCC 15499 assessed as diameter of inhibition zone at 40 uM after 24 hrs by Kirby -Baur disc diffusion method; type: functional; conditions: ATCC 15499, 24 h, read-out: DIZ; outline: as §1
[4] = system: QG-56; assay: Cytotoxicity against human QG56 cells after 24 hrs by MTT assay; type: functional, cell-based
Outline: (§2)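 The MTT assay seeded 5 × 10⁴ cells per well and grew them 24 h in RPMI 1640 with compound at 2.5–200 µM. Medium without cells was the blank and adriamycin the positive control. MTT was added for 4 h at 37 °C, formazan was solubilised, and absorbance was read at 570 nm. IC50 is the concentration that cuts viability 50% against untreated cells.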

[5] = system: HCT-116; assay: Cytotoxicity against human HCT116 cells after 24 hrs by MTT assay; type: functional, cell-based; outline: as §2
[6] = system: Staphylococcus aureus; assay: Antimicrobial activity against Staphylococcus aureus ATCC 11632 assessed as diameter of inhibition zone at 40 uM after 24 hrs by Kirby -Baur disc diffusion method; type: functional; conditions: ATCC 11632, 24 h, read-out: DIZ; outline: as §1
[7] = system: Bacillus cereus; assay: Antimicrobial activity against Bacillus cereus MTCC 7350 after 24 hrs by broth micro serial dilution method; type: functional; conditions: MTCC 7350, 24 h
Outline: (§3)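 This was broth microdilution in autoclaved Mueller-Hinton broth. 150 µL of compound per well was serially diluted […], and 50 µL of test organism was added. Plates were incubated 24 h at 37 °C and optical density was read.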

[8] = system: Aspergillus niger; assay: Antifungal activity against Aspergillus niger MTCC 1108 after 48 hrs; type: functional; conditions: MTCC 1108, 48 h
[9] = system: Trichoderma viride; assay: Antifungal activity against Trichoderma viride MTCC 1107 assessed as zone of inhibition at 80 uM after 48 hrs by disc diffusion method; type: functional; conditions: MTCC 1107, 48 h, read-out: IZ
Outline: (§4)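 Spores from 4-day potato dextrose agar cultures, suspended in sterile water at 1.5 × 10⁵ CFU/mL. 0.2 mL was spread on potato dextrose agar. 5 mm filter-paper discs soaked with test compound were laid on the lawn. Incubation was 48 h at 28 °C, then the inhibition zone was measured in mm. Fluconazole was the positive control and acetone the negative control.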

[10] = system: Salmonella typhi; assay: Antimicrobial activity against Salmonella typhi ATCC 23564 assessed as diameter of inhibition zone at 20 uM after 24 hrs by Kirby -Baur disc diffusion method; type: functional, Salmonella enterica subsp. enterica serovar Typhi; conditions: Salmonella enterica, ATCC 23564, 24 h; read-out: DIZ
[11] = system: Pseudomonas aeruginosa; assay: Antimicrobial activity against Pseudomonas aeruginosa ATCC 15499 assessed as diameter of inhibition zone at 20 uM after 24 hrs by Kirby -Baur disc diffusion method; type: functional; conditions: ATCC 15499, 24 h, read-out: DIZ; outline: as §1
[12] = system: Curvularia lunata; assay: Antifungal activity against Curvularia lunata MTCC 581 assessed as zone of inhibition at 80 uM after 48 hrs by disc diffusion method; type: functional; conditions: MTCC 581, 48 h, read-out: IZ; outline: as §4
[13] = system: Mus musculus; assay: Antiinflammatory activity in mouse assessed as inhibition of carrageenan-induced increase in paw volume at 200 mg/kg administered 1 hr prior to carrageenan challenge measured after 3 hrs relative to control; type: functional
Outline: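 Mice were fasted 2 h and placed in groups of five. Controls received saline i.p. Phenylbutazone was given at 100 mg/kg i.p., curcumin at 200 mg/kg i.p., and derivatives at 200 mg/kg. After 1 h, 0.1 mL of 1% carrageenan in saline was injected subplantar into the right hind paw. Paw volume was followed by plethysmometer for 3 h, and % inhibition was calculated as (Vc − Vt)/Vc × 100.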

[14] = system: Bacillus cereus; assay: Antimicrobial activity against Bacillus cereus MTCC 7350 assessed as diameter of inhibition zone at 80 uM after 24 hrs by Kirby -Baur disc diffusion method; type: functional; conditions: MTCC 7350, 24 h, read-out: DIZ; outline: as §1
[15] = system: Aspergillus niger; assay: Antifungal activity against Aspergillus niger MTCC 1108 assessed as zone of inhibition at 80 uM after 48 hrs by disc diffusion method; type: functional; conditions: MTCC 1108, 48 h, read-out: IZ; outline: as §4
[16] = system: Trichoderma viride; assay: Antifungal activity against Trichoderma viride MTCC 1107 assessed as zone of inhibition at 40 uM after 48 hrs by disc diffusion method; type: functional; conditions: MTCC 1107, 48 h, read-out: IZ; outline: as §4
[17] = system: Bacillus cereus; assay: Antimicrobial activity against Bacillus cereus MTCC 7350 assessed as diameter of inhibition zone at 20 uM after 24 hrs by Kirby -Baur disc diffusion method; type: functional; conditions: MTCC 7350, 24 h, read-out: DIZ; outline: as §1
[18] = system: HepG2; assay: Cytotoxicity against human HepG2 cells after 24 hrs by MTT assay; type: functional, cell-based; outline: as §2
[19] = system: Salmonella typhi; assay: Antimicrobial activity against Salmonella typhi ATCC 23564 after 24 hrs by broth micro serial dilution method; type: functional, Salmonella enterica subsp. enterica serovar Typhi; conditions: Salmonella enterica, ATCC 23564, 24 h
[20] = system: Escherichia coli; assay: Antimicrobial activity against Escherichia coli ATCC 35218 assessed as diameter of inhibition zone at 80 uM after 24 hrs by Kirby -Baur disc diffusion method; type: functional; conditions: ATCC 35218, 24 h, read-out: DIZ; outline: as §1
[21] = system: Aspergillus niger; assay: Antifungal activity against Aspergillus niger MTCC 1108 assessed as zone of inhibition at 20 uM after 48 hrs by disc diffusion method; type: functional; conditions: MTCC 1108, 48 h, read-out: IZ; outline: as §4
[22] = system: HeLa; assay: Cytotoxicity against human HeLa cells after 24 hrs by MTT assay; type: functional, cell-based; outline: as §2
[23] = system: Trichoderma viride; assay: Antifungal activity against Trichoderma viride MTCC 1107 assessed as zone of inhibition at 20 uM after 48 hrs by disc diffusion method; type: functional; conditions: MTCC 1107, 48 h, read-out: IZ; outline: as §4
[24] = system: Aspergillus flavus; assay: Antifungal activity against Aspergillus flavus MTCC 1021 assessed as zone of inhibition at 80 uM after 48 hrs by disc diffusion method; type: functional; conditions: MTCC 1021, 48 h, read-out: IZ; outline: as §4
[25] = system: Pseudomonas aeruginosa; assay: Antimicrobial activity against Pseudomonas aeruginosa ATCC 15499 assessed as diameter of inhibition zone at 80 uM after 24 hrs by Kirby -Baur disc diffusion method; type: functional; conditions: ATCC 15499, 24 h, read-out: DIZ; outline: as §1
[26] = system: Escherichia coli; assay: Antimicrobial activity against Escherichia coli ATCC 35218 assessed as diameter of inhibition zone at 40 uM after 24 hrs by Kirby -Baur disc diffusion method; type: functional; conditions: ATCC 35218, 24 h, read-out: DIZ; outline: as §1
[27] = system: Aspergillus flavus; assay: Antifungal activity against Aspergillus flavus MTCC 1021 assessed as zone of inhibition at 20 uM after 48 hrs by disc diffusion method; type: functional; conditions: MTCC 1021, 48 h, read-out: IZ; outline: as §4
[28] = system: Curvularia lunata; assay: Antifungal activity against Curvularia lunata MTCC 581 after 48 hrs; type: functional; conditions: MTCC 581, 48 h
[29] = system: Salmonella typhi; assay: Antimicrobial activity against Salmonella typhi ATCC 23564 assessed as diameter of inhibition zone at 40 uM after 24 hrs by Kirby -Baur disc diffusion method; type: functional, Salmonella enterica subsp. enterica serovar Typhi; conditions: Salmonella enterica, ATCC 23564, 24 h; read-out: DIZ
[30] = system: Aspergillus flavus; assay: Antifungal activity against Aspergillus flavus MTCC 1021 assessed as zone of inhibition at 40 uM after 48 hrs by disc diffusion method; type: functional; conditions: MTCC 1021, 48 h, read-out: IZ; outline: as §4
[31] = system: Curvularia lunata; assay: Antifungal activity against Curvularia lunata MTCC 581 assessed as zone of inhibition at 40 uM after 48 hrs by disc diffusion method; type: functional; conditions: MTCC 581, 48 h, read-out: IZ; outline: as §4
[32] = system: Curvularia lunata; assay: Antifungal activity against Curvularia lunata MTCC 581 assessed as zone of inhibition at 20 uM after 48 hrs by disc diffusion method; type: functional; conditions: MTCC 581, 48 h, read-out: IZ; outline: as §4
[33] = system: Staphylococcus aureus; assay: Antimicrobial activity against Staphylococcus aureus ATCC 11632 after 24 hrs by broth micro serial dilution method; type: functional; conditions: ATCC 11632, 24 h; outline: as §3
[34] = system: Pseudomonas aeruginosa; assay: Antimicrobial activity against Pseudomonas aeruginosa ATCC 15499 after 24 hrs by broth micro serial dilution method; type: functional; conditions: ATCC 15499, 24 h; outline: as §3
[35] = system: Trichoderma viride; assay: Antifungal activity against Trichoderma viride MTCC 1107 after 48 hrs; type: functional; conditions: MTCC 1107, 48 h
[36] = system: Bacillus cereus; assay: Antimicrobial activity against Bacillus cereus MTCC 7350 assessed as diameter of inhibition zone at 40 uM after 24 hrs by Kirby -Baur disc diffusion method; type: functional; conditions: MTCC 7350, 24 h, read-out: DIZ; outline: as §1
[37] = system: Salmonella typhi; assay: Antimicrobial activity against Salmonella typhi ATCC 23564 assessed as diameter of inhibition zone at 80 uM after 24 hrs by Kirby -Baur disc diffusion method; type: functional, Salmonella enterica subsp. enterica serovar Typhi; conditions: Salmonella enterica, ATCC 23564, 24 h; read-out: DIZ
[38] = system: Staphylococcus aureus; assay: Antimicrobial activity against Staphylococcus aureus ATCC 11632 assessed as diameter of inhibition zone at 80 uM after 24 hrs by Kirby -Baur disc diffusion method; type: functional; conditions: ATCC 11632, 24 h, read-out: DIZ; outline: as §1
[39] = system: Escherichia coli; assay: Antimicrobial activity against Escherichia coli ATCC 35218 assessed as diameter of inhibition zone at 20 uM after 24 hrs by Kirby -Baur disc diffusion method; type: functional; conditions: ATCC 35218, 24 h, read-out: DIZ; outline: as §1
[40] = system: Escherichia coli; assay: Antimicrobial activity against Escherichia coli ATCC 35218 after 24 hrs by broth micro serial dilution method; type: functional; conditions: ATCC 35218, 24 h; outline: as §3
[41] = system: Aspergillus niger; assay: Antifungal activity against Aspergillus niger MTCC 1108 assessed as zone of inhibition at 40 uM after 48 hrs by disc diffusion method; type: functional; conditions: MTCC 1108, 48 h, read-out: IZ; outline: as §4

SMILES: COc1cc(/C=C/C(CC(/C=C/c2ccc(O)c(OC)c2)=N/c2ccc(S(=O)(=O)Nc3nc(C)cc(C)n3)cc2)=N\c2ccc(S(=O)(=O)Nc3nc(C)cc(C)n3)cc2)ccc1O
- zone of inhibition at 20 µM [1]: 13 mm
- MIC [2]: 80 µM (≈ 71.1 µg/mL)
- zone of inhibition at 40 µM [3]: 18 mm
- IC50 [4]: 50 µM
- IC50 [5]: 25 µM
- zone of inhibition at 40 µM [6]: 18 mm
- MIC [7]: 40 µM (≈ 35.6 µg/mL)
- MIC [8]: 40 µM (≈ 35.6 µg/mL)
- zone of inhibition at 80 µM [9]: 22 mm
- zone of inhibition at 20 µM [10]: 17 mm
- zone of inhibition at 20 µM [11]: 14 mm
- zone of inhibition at 80 µM [12]: 19 mm
- inhibition in vivo at 200 mg/kg [13]: 40.3%
- zone of inhibition at 80 µM [14]: 21 mm
- zone of inhibition at 80 µM [15]: 14 mm
- zone of inhibition at 40 µM [16]: 19 mm
- zone of inhibition at 20 µM [17]: 11 mm
- IC50 [18]: 50 µM
- MIC [19]: 40 µM (≈ 35.6 µg/mL)
- zone of inhibition at 80 µM [20]: 23 mm
- zone of inhibition at 20 µM [21]: 8 mm
- IC50 [22]: 25 µM
- zone of inhibition at 20 µM [23]: 18 mm
- zone of inhibition at 80 µM [24]: 12 mm
- zone of inhibition at 80 µM [25]: 23 mm
- zone of inhibition at 40 µM [26]: 19 mm
- zone of inhibition at 20 µM [27]: 10 mm
- MIC [28]: 20 µM (≈ 17.8 µg/mL)
- zone of inhibition at 40 µM [29]: 21 mm
- zone of inhibition at 40 µM [30]: 11 mm
- zone of inhibition at 40 µM [31]: 16 mm
- zone of inhibition at 20 µM [32]: 12 mm
- MIC [33]: 40 µM (≈ 35.6 µg/mL)
- MIC [34]: 40 µM (≈ 35.6 µg/mL)
- MIC [35]: 20 µM (≈ 17.8 µg/mL)
- zone of inhibition at 40 µM [36]: 18 mm
- zone of inhibition at 80 µM [37]: 24 mm
- zone of inhibition at 80 µM [38]: 23 mm
- zone of inhibition at 20 µM [39]: 17 mm
- MIC [40]: 20 µM (≈ 17.8 µg/mL)
- zone of inhibition at 40 µM [41]: 12 mm

Reference: ChEMBL document CHEMBL2384906, “Biological activity, design, synthesis and structure activity relationship of some novel derivatives of curcumin containing sulfonamides” (Eur J Med Chem, 2013)
